KCNQ1 act – human KCNQ1 channel potentiation or activation; AID 2648; CHO-K1 KCNQ1, thallium flux FluxOR fluorescence; active compounds read high; 310,000 compounds, 0.35% hits; B-score at 10 µM; P51787;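 active = fluorescence ratio B-score, a plate-corrected score, at least three library SD, with initial intensity B-score within 5 SD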
Target sequence (P51787 whole entry, looked up): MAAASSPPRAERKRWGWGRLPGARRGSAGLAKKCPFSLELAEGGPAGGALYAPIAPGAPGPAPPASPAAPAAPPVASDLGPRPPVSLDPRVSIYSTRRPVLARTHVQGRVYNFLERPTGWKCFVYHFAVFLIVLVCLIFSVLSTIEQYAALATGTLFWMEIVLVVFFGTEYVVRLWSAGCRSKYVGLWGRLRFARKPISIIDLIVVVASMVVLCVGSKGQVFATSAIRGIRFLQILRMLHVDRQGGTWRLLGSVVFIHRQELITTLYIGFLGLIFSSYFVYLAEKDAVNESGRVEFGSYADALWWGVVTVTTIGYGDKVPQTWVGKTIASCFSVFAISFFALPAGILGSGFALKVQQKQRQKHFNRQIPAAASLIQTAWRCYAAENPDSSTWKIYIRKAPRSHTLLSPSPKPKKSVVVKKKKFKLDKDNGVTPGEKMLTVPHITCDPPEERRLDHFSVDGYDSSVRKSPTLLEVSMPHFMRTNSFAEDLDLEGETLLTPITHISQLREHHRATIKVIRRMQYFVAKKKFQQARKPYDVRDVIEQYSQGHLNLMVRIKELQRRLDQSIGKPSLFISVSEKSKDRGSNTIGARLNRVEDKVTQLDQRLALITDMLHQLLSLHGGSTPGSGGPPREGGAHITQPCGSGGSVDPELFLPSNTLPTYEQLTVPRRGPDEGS
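Doses: Single concentration per compound, DMSO matched to controls | Test system: KCNQ1-transfected CHO-K1 cells | Timing: 90 min dye loading and 20 min compound exposure, both at room temperature | Measured by: Kinetic FluxOR thallium fluorescence, 10-s 1-Hz baseline, 110-s post-stimulus read | Medium: Assay buffer with matched DMSO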
KCNK9 block – inhibitors of human KCNK9 two-pore domain potassium channel | Q9NPC2 | HEK293 KCNK9, FluxOR thallium flux fluorescence; active compounds read low | B-score at 10 µM | 310,000 compounds, 1.2% hits;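 active = ratio B-score over 3 SD below the library mean, with starting fluorescence within 5 SD of its mean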;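 note: negative B-score means less thallium flux so channel inhibition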
KCNQ1 inh – blocks the human KCNQ1 potassium channel; CHO-K1 KCNQ1, FluxOR thallium flux fluorescence; active compounds read high; B-score at 10 µM; 310,000 compounds, 1.3% hits; AID 2642;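 active = compounds whose thallium flux B-score, printed positive for inhibition, exceeds three library SD while starting fluorescence stays within three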;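 note: channel opened by potassium depolarization with thallium stimulus after 20 min compound exposure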
hERG protect – compounds protecting human hERG from proarrhythmic drug block; Q12809; CHO-hERG, FluxOR thallium flux, dofetilide IC70 present; activation (rescue from dofetilide block), less the hit threshold, % at 10 µM; 310,000 compounds, 0.51% hits; AID 1511;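 active = activation above the mean of controls blocked by dofetilide plus 5 SD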;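 note: thallium influx through hERG after potassium depolarization seen as dye fluorescence rise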
KCNK3 block – human KCNK3 channel inhibition, primary screen; B-score at 10 µM; 340,000 compounds, 0.84% hits; CHO-KCNK3 thallium flux, FluxOR fluorescence; active compounds read low;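 active = B-score under library mean minus 4 SD, starting fluorescence ratio at most library mean plus 5 SD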;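 note: more negative B-score means stronger inhibition of thallium flux through KCNK3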
Kir21 inh – Kir2.1 (mouse) channel inhibition; P35561; HEK293-Kir2.1, FluxOR thallium flux fluorescence; active compounds read low; B-score at 10 µM; 310,000 compounds, 0.85% hits; AID 1672;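 active = fluorescence ratio B-score at or below minus 3 SD of library scores, with starting-brightness B-score within 2 SD, cut at about -4.2 in these data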;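 note: channel flux triggered by added potassium and thallium sulfate stimulus; B-score of peak minus minimum fluorescence over baseline after thallium stimulus; more negative B-score means stronger Kir2.1 block with less thallium influx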
KCNK9 block conf – human KCNK9 inhibitor confirmation | shares compounds with KCNK9 block | HEK293 KCNK9 cells, FluxOR thallium flux fluorescence | 4,900 compounds, 43% hits | AID 492992 | inhibition, % at 10 µM;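 active = thallium signal inhibited by more than 5 SD of the compound-free buffer control wells, on both duplicate plates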;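 note: 0% = assay buffer control wells without compound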
Kir2-1 spec – selectivity of KCNK9 modulators against mouse Kir2.1; inhibition, % at 10 µM; Kir2.1 cells, FluxOR thallium flux fluorescence; shares compounds with KCNK9 block; 4,900 compounds, 4% hits; AID 492993;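 active = thallium signal drop more than 5 SD beyond the mean of the no-compound control wells, seen in both duplicate plates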;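 note: signal is fluorescence rise after thallium addition divided by baseline fluorescence; plate controls were assay buffer only for no effect and full block by chlorpromazine control for full effect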
KCNK9 uninduced – second counter-screen for KCNK9 modulators: effect in non-induced cells | shares compounds with KCNK9 block | non-induced KCNK9-HEK293, FluxOR thallium flux | inhibition, % at 10 µM | 4,900 compounds, 40% hits;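 active = thallium signal drop beyond 5 SD of the untreated control mean, on both duplicate plates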;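 note: plate controls were buffer only IC0 wells for no effect and SID17386958 at its maximal inhibitory level for full effect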
An asterisk follows results filed as active; i = inactive; x = not tested or not shown. An excerpt weighted towards active compounds, which were near 3.7% of everything screened.

SMILES	KCNQ1 act	KCNK9 block	KCNQ1 inh	hERG protect	KCNK3 block	Kir21 inh	KCNK9 block conf	Kir2-1 spec	KCNK9 uninduced
O=C(COC(=O)C1CC2CCCC(C1)C2=O)Nc1ccccc1 (stereo not given)	x	x	x	x	i	x	x	x	x
COc1cc(S(=O)(=O)N2CCN(Cc3ccc4c(c3)OCO4)CC2)c(C)cc1C	i	i	i	-6.7	i	1.06	i	i	i
Cc1ccc2[nH]c(=O)c(-c3noc(CC(C)C)n3)cc2c1	i	i	i	-5.2	i	-0.69	x	x	x
C[C@H](CO)N1C[C@H](C)[C@@H](CN(C)S(=O)(=O)c2ccc(F)cc2)Oc2ccc(NC(=O)CCN3CCOCC3)cc2C1=O	x	x	x	x	i	x	x	x	x
CC(C)c1ccccc1NC(=O)C1CCCN(C(=O)c2ccc(Cl)cc2)C1 (stereo not given)	x	x	x	x	i	x	x	x	x
COc1ccc(C(=O)Nc2ccc(Cl)cc2C(=O)NCc2ccco2)cc1	i	i	i	-18.8	i	2.43	x	x	x
CCCC(=O)Nc1nnc(S(=O)(=O)N(CC(C)C)c2ccccc2)s1	i	i	i	-3.4	i	-0.13	x	x	x
COC(=O)CNC(c1ccccc1)c1cc(Br)ccc1N (stereo not given)	i	i	i	-3.1	i	-0.55	x	x	x
CC(C)OC(=O)C(C#N)c1nc2ccccc2nc1N1CCCC1 (stereo not given)	i	i	i	-5.1	i	-0.48	x	x	x
O=C(NCCc1ccccc1)C(c1ccccc1F)N(C(=O)c1csnn1)C1CC1 (stereo not given)	i	i	i	-12.0	i	0.54	x	x	x
CCOc1ccc(Cc2c(Cl)nc(SC)nc2OC)cc1	i	i	i	-12.6	i	1.82	i	i	25.5%*
Cn1c(Sc2ccc(Br)cc2)c(C=O)c2ccccc21	i	-9.46*	i	-13.2	i	0.88	43.5%*	36.5%*	52.0%*
COc1ccccc1N1CCN(c2ccc3ccccc3n2)CC1	i	i	i	-4.2	i	1.97	x	x	x
COc1ccc(O)c(/C=N/NC(=O)c2cc(=O)[nH]c3ccccc23)c1	i	i	i	-14.1	i	2.07	x	x	x
O=C(COC(=O)CCNS(=O)(=O)c1cccc(C(F)(F)F)c1)NC(=O)NC1CCCCC1	i	-14.5*	i	-12.9	i	-0.39	61.0%*	i	31.0%*
Cc1ccc(-n2c(C)nc3c(cnn3-c3ccc(C)c(C)c3)c2=O)cc1C	i	i	i	-11.3	i	0.08	i	i	i
O=C(NCCCCc1ccccc1)C12CN(Cc3ccccc3)CC1C(c1cccc([N+](=O)[O-])c1)=NO2 (stereo not given)	i	i	i	-7.5	i	-0.01	i	i	i
CCOc1cc(CNCCc2ccc(S(N)(=O)=O)cc2)cc(Cl)c1OCc1ccccc1	i	i	i	-21.7	i	-3.73	x	x	x
O=C1[C@@H]2[C@@H]3C[C@@H]([C@H]4ON=C(c5ccc(Cl)cc5Cl)[C@@H]34)[C@@H]2C(=O)N1C1CCCCC1	i	i	i	-8.5	i	-1.52	i	i	i
Clc1ccc(OCCCN2CCCC2)cc1Cl	i	i	i	-12.6	i	-0.14	x	x	x
O=S(=O)(c1ccc2ccccc2c1)N1CCN(c2ccc(O)cc2)CC1	x	x	x	x	i	x	x	x	x
COc1ccc(C(=O)NNC(=S)NC(=O)c2cccs2)cc1	i	-9.11*	i	-8.0	i	0.69	i	i	i
CC(=O)Nc1cccc(NC(=O)Nc2ccc(C)c(Cl)c2)c1	i	i	i	-0.4	i	2.01	x	x	x
O=C(COCC(=O)Nc1cccc(C(F)(F)F)c1)Nc1cccc(C(F)(F)F)c1	i	i	i	-12.5	i	0.31	x	x	x

Source: PubChem (Johns Hopkins Ion Channel Center)
